# Source: ChEMBL document CHEMBL4152215, “Anti-leishmanial click modifiable thiosemicarbazones: Design, synthesis, biological evaluation and in silico studies” (Eur J Med Chem, 2018)
# Tests used:
# [1] = system: Leishmania major; assay: Antileishmanial activity against axenic amastigote form of Leishmania major assessed as parasite growth inhibition after 72 hrs by resazurin dye based assay; format: functional, organism-based
# Summary of the method: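 Axenic L. major amastigotes, generated in RPMI-1640 with 10% heat-inactivated FCS, penicillin/streptomycin and L-glutamine, seeded at 2 x 10³ cells/ml onto serially diluted compound (0.04-10 final). Held at 31°C, 5% CO₂, humidified, for 72 h. Resazurin added at 68 h and read at 72 h (ex 530/em 590 nm). IC50 from sigmoidal dose-response curves; mean ± SEM, triplicate experiments in duplicate.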
# [2] = system: Leishmania major; assay: Antileishmanial activity against promastigote form of Leishmania major assessed as parasite growth inhibition after 48 hrs by alamar blue assay; format: functional, organism-based
# [3] = system: Mus musculus; assay: Acute toxicity in mouse assessed as induction of death at 25 to 125 mg/kg/day, po administered via gavage measured during 3 days post dose; format: organism-based; settings: in vivo, 72 h
# Summary of the method: (§1)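 Male mice (25-30 g), six per group, fasted overnight and weighed before dosing. Compound suspended in aqueous 1% gum acacia and given by oral gavage in ascending doses of 25, 50, 75, 100 and 125 mg/kg/day (groups I-V). Vehicle group received gum acacia at up to 1 mL/100 g. Mortality recorded at 24 h and followed for seven days. Spleen, lung, liver and kidney examined.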
# [4] = system: Mus musculus; assay: Acute toxicity in mouse assessed as effect on kidney morphology at 75 mg/kg, ip measured up to 7 days by histopathological analysis; format: organism-based; settings: in vivo, 168 h
# Summary of the method: (§2)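 Groups of six mice dosed by intraperitoneal injection at 5, 10, 25, 50 and 75 mg/kg, with propylene glycol as vehicle and control. Spleen, lung, liver and kidney taken from the 75 mg/kg animals and examined for texture.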
# [5] = system: Mus musculus; assay: Acute toxicity in mouse assessed as effect on liver morphology at 125 mg/kg, po administered via gavage measured after 24 hrs and followed up to 7 days by histopathological analysis; format: organism-based; settings: in vivo; summary of the method: as §1
# [6] = system: Mus musculus; assay: Acute toxicity in mouse assessed as effect on spleen morphology at 125 mg/kg, po administered via gavage measured after 24 hrs and followed up to 7 days by histopathological analysis; format: organism-based; settings: in vivo; summary of the method: as §1
# [7] = system: Leishmania major; assay: Potency index, ratio of miltefosine IC50 to compound IC50 for antileishmanial activity promastigote form of Leishmania major; format: functional
# [8] = system: Leishmania major; assay: Potency index, ratio of miltefosine IC50 to compound IC50 for antileishmanial activity axenic amastigote form of Leishmania major; format: functional
# [9] = Cytotoxicity against African green monkey Vero cells assessed as reduction in cell viability after 72 hrs by crystal violet staining based assay; settings: chlorocebus sabaeus
# Summary of the method: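 Vero cells seeded at 1×10^5 cells/well in MEM with 5% heat-inactivated FBS. Viability by crystal violet staining; CC50 from concentration-response. At least 3 separate experiments, each in duplicate.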
# [10] = system: Mus musculus; assay: Acute toxicity in mouse assessed as effect on lung morphology at 125 mg/kg, po administered via gavage measured after 24 hrs and followed up to 7 days by histopathological analysis; format: organism-based; settings: in vivo; summary of the method: as §1
# [11] = system: Leishmania major; assay: Antileishmanial activity against Leishmania major assessed as parasite survival at 0.16 uM after 48 hrs in presence of 100 uM folinic acid relative to control; format: functional
# Summary of the method: (§3)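 L. major promastigotes in log phase (10⁶ parasites) pre-incubated with folic or folinic acid (20 or 100 µM), washed, resuspended in PBS for 1 h at room temperature, then returned to culture medium in 24-well plates. Compounds added at the fixed concentration, with trimethoprim at 100 µM. Incubated 48 h; living parasites counted per mL against untreated control wells.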
# [12] = system: Mus musculus; assay: Acute toxicity in mouse assessed as effect on lung morphology at 75 mg/kg, ip measured up to 7 days by histopathological analysis; format: organism-based; settings: in vivo, 168 h; summary of the method: as §2
# [13] = system: Mus musculus; assay: Acute toxicity in mouse assessed as effect on survival up to 75 mg/kg dosed via parenteral route measured up to 7 days; format: organism-based; settings: in vivo, 168 h; summary of the method: as §2
# [14] = system: Leishmania major; assay: Antileishmanial activity against Leishmania major assessed as parasite survival at 0.16 uM after 48 hrs relative to control; format: functional; summary of the method: as §3
# [15] = Selectivity index, ratio of CC50 African green monkey Vero cells to IC50 for promastigote form of Leishmania major; format: toxicity; settings: Vero cells versus Leishmania major promastigotes, read-out: Ratio CC50/IC50
# Summary of the method: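 Selectivity index calculated as Vero CC50 (72 h crystal violet) divided by promastigote IC50.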
# [16] = system: Leishmania major; assay: Antileishmanial activity against Leishmania major assessed as parasite survival at 0.16 uM after 48 hrs in presence of 20 uM folic acid relative to control; format: functional; summary of the method: as §3
# [17] = system: Mus musculus; assay: Acute toxicity in mouse assessed as effect on spleen morphology at 75 mg/kg, ip measured up to 7 days by histopathological analysis; format: organism-based; settings: in vivo, 168 h; summary of the method: as §2
# [18] = system: Leishmania major; assay: Antileishmanial activity against Leishmania major assessed as parasite survival at 0.16 uM after 48 hrs in presence of 20 uM folinic acid relative to control; format: functional; summary of the method: as §3
# [19] = system: Mus musculus; assay: Acute toxicity in mouse assessed as effect on body weight at 25 to 125 mg/kg/day, po administered via gavage measured during 3 days post dose; format: organism-based; settings: in vivo, 72 h; summary of the method: as §1
# [20] = system: Mus musculus; assay: Acute toxicity in mouse up to 125 mg/kg/day, po administered via gavage measured after 24 hrs and followed up to 7 days; format: organism-based; settings: in vivo; summary of the method: as §1
# [21] = system: Mus musculus; assay: Acute toxicity in mouse assessed as effect on kidney morphology at 125 mg/kg, po administered via gavage measured after 24 hrs and followed up to 7 days by histopathological analysis; format: organism-based; settings: in vivo; summary of the method: as §1
# [22] = system: Mus musculus; assay: Acute toxicity in mouse assessed as effect on liver morphology at 75 mg/kg, ip measured up to 7 days by histopathological analysis; format: organism-based; settings: in vivo, 168 h; summary of the method: as §2
# [23] = system: Leishmania major; assay: Antileishmanial activity against Leishmania major assessed as parasite survival at 0.16 uM after 48 hrs in presence of 100 uM folic acid relative to control; format: functional; summary of the method: as §3
# [24] = system: Leishmania major; assay: Antileishmanial activity against Leishmania major assessed as parasite survival at 0.25 uM after 48 hrs relative to control; format: functional; summary of the method: as §3
# [25] = system: Leishmania major; assay: Antileishmanial activity against Leishmania major assessed as parasite survival at 0.25 uM after 48 hrs in presence of 20 uM folinic acid relative to control; format: functional; summary of the method: as §3
# [26] = system: Leishmania major; assay: Antileishmanial activity against Leishmania major assessed as parasite survival at 0.25 uM after 48 hrs in presence of 100 uM folinic acid relative to control; format: functional; summary of the method: as §3
# [27] = system: Leishmania major; assay: Antileishmanial activity against Leishmania major assessed as parasite survival at 0.25 uM after 48 hrs in presence of 100 uM folic acid relative to control; format: functional; summary of the method: as §3
# [28] = system: Leishmania major; assay: Antileishmanial activity against Leishmania major assessed as parasite survival at 0.25 uM after 48 hrs in presence of 20 uM folic acid relative to control; format: functional; summary of the method: as §3
smiles,measurement,setting,value
C/C(=N/NC(N)=S)c1ccc(OCc2cn(-c3ccc(C(=O)O)cc3)nn2)cc1,IC50,[1],6.04 µM
same,IC50,[2],7.41 µM
COc1ccc(/C=N\NC(N)=S)cc1OCc1cn(CC(=O)c2ccccc2)nn1,IC50,[1],4.38 µM
same,IC50,[2],4.4 µM
C/C(=N/NC(N)=S)c1ccc(OCc2cn(-c3ccc(S(N)(=O)=O)cc3)nn2)cc1,IC50,[1],8.26 µM
same,IC50,[2],6.79 µM
CCCCCCCCCCCCCCCCOP(=O)([O-])OCC[N+](C)(C)C [MILTEFOSINE],IC50,[1],8.09 µM
C/C(=N/NC(N)=S)c1ccc(OCc2cn(CC(=O)c3ccc(Br)cc3)nn2)cc1,Activity,[3],Non-Toxic
same,Activity,[4],Non-Toxic
same,Activity,[5],Non-Toxic
same,Activity,[6],Non-Toxic
same,Ratio IC50,[7],55.6
same,Ratio IC50,[8],8
same,CC50 at 72 h,[9],509 µM
same,Activity,[10],Non-Toxic
same,Activity,[11],99%
same,Activity,[12],Non-Toxic
same,Activity,[13],Non-Toxic
same,Activity,[14],23%
same,selectivity ratio,[15],3630
same,Activity,[16],91%
same,Activity,[17],Non-Toxic
same,Activity,[18],90%
same,Activity,[19],Non-Toxic
same,Activity,[20],Non-Toxic
same,IC50,[1],1 µM
same,IC50,[2],0.14 µM
same,Activity,[21],Non-Toxic
same,Activity,[22],Non-Toxic
same,Activity,[23],99%
COc1ccc(/C=N/NC(N)=S)cc1OCc1cn(CC(=O)c2ccc(C)cc2)nn1,Ratio IC50,[8],4
same,IC50,[1],2.18 µM
same,IC50,[2],0.99 µM
COc1ccc(/C=N\NC(N)=S)cc1OCc1cn(CC(=O)c2ccc(Br)cc2)nn1,IC50,[1],4.48 µM
same,IC50,[2],5.69 µM
C#CCOc1ccc(/C=N/NC(N)=S)cc1OC,Activity,[3],Non-Toxic
same,Activity,[4],Non-Toxic
same,Activity,[24],25%
same,Activity,[5],Non-Toxic
same,Activity,[6],Non-Toxic
same,Activity,[25],90%
same,Ratio IC50,[8],6
same,CC50 at 72 h,[9],828 µM
same,Activity,[10],Non-Toxic
same,Activity,[12],Non-Toxic
same,Activity,[13],Non-Toxic
same,selectivity ratio,[15],3640
same,Activity,[17],Non-Toxic
same,Activity,[26],98%
same,Activity,[27],97%
same,Activity,[28],89%
same,Activity,[19],Non-Toxic
same,Activity,[20],Non-Toxic
same,IC50,[1],1.4 µM
same,IC50,[2],0.227 µM
same,Activity,[21],Non-Toxic
same,Activity,[22],Non-Toxic
COc1cc(/C=N\NC(N)=S)ccc1OCc1cn(CC(=O)c2ccc(Cl)cc2)nn1,IC50,[1],5.4 µM
same,IC50,[2],4.76 µM
COc1cc(/C=N/NC(N)=S)ccc1OCc1cn(CC(=O)c2ccc(F)cc2)nn1,IC50,[1],6.46 µM
same,IC50,[2],6.93 µM
COc1cc(/C=N\NC(N)=S)ccc1OCc1cn(CC(=O)c2ccccc2)nn1,IC50,[1],5.39 µM
same,IC50,[2],4.87 µM
COc1cc(/C=N/NC(N)=S)ccc1OCc1cn(CC(=O)c2ccc(C)cc2)nn1,IC50,[1],4.97 µM
same,IC50,[2],4.82 µM
COc1ccc(/C=N/NC(N)=S)cc1OCc1cn(-c2ccc(C(=O)O)cc2)nn1,IC50,[1],4.78 µM
same,IC50,[2],5 µM
COc1ccc(/C=N\NC(N)=S)cc1OCc1cn(CC(=O)c2ccc(Cl)cc2)nn1,Ratio IC50,[8],5
same,IC50,[1],1.69 µM
same,IC50,[2],0.798 µM
COc1ccc(/C=N/NC(N)=S)cc1OCc1cn(CC(=O)c2ccc(F)cc2)nn1,IC50,[1],4.83 µM
same,IC50,[2],2.52 µM
COc1ccc(/C=N/NC(N)=S)cc1OCc1cn(-c2ccc(S(N)(=O)=O)cc2)nn1,IC50,[1],4.35 µM
same,IC50,[2],4.38 µM
COc1cc(/C=N/NC(N)=S)ccc1OCc1cn(-c2ccc(C(=O)O)cc2)nn1,IC50,[1],5.6 µM
same,IC50,[2],5.74 µM
COc1cc(/C=N\NC(N)=S)ccc1OCc1cn(CC(=O)c2ccc(Br)cc2)nn1,IC50,[1],5.1 µM
same,IC50,[2],3.97 µM
